Measurements from different studies.
Each line is one published result; the experiments were not run side by side.
Target: Muscarinic acetylcholine receptor M2 (CHRM2, Homo sapiens, UniProt P08172)
Residues used in one study (P08172 1-466): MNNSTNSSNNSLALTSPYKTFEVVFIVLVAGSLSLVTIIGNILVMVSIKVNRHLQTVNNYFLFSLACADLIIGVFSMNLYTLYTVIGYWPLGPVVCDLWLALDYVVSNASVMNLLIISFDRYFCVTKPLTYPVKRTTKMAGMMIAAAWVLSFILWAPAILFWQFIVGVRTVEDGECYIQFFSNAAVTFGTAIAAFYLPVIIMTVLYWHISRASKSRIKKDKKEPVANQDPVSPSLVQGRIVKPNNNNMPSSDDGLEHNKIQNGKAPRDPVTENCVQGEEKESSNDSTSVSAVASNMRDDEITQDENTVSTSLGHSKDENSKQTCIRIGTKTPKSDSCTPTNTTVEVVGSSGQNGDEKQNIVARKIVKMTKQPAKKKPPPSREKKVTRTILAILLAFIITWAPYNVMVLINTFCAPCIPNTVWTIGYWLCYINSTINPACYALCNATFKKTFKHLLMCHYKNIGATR

CCn1c(-c2nc3ccc(C(=O)N4CCCC(N)C4)cc3n2C)cc2ccccc21 (centres unmarked)  IC50 (calcium signal; antagonist; fluorescence): > 15.8 µM
CCCCN1CCC(COC(=O)c2ccc(N)c(OCF)c2)CC1  Ki (cell-free assay; radioligand): > 10 µM
CC[C@@H]1SC2(CCN(C)CC2)NC1=O  EC50 (calcium signal; agonist): > 50 µM
Cc1cc(Oc2nccc3occc23)ccc1-c1c(C)c(=O)[nH]c(=O)n1C1CC1  Ki (ligand displacement; radioligand): 7.7 µM
CCOCc1nc(O)c(-c2nnc(Cc3ccc(Cl)cn3)o2)c(O)c1-c1c(OC)cccc1OC  IC50 (ligand displacement; radioligand): > 30 µM
COc1ccnc(Oc2ccc(-c3c(C)c(=O)[nH]c(=O)n3C)c(C)c2)c1C(F)(F)F  Ki (ligand displacement; radioligand): 6.9 µM
CCn1c(-c2nc3cc(C(=O)N4CCC[C@@H](N)C4)cc(OC)c3n2C)cc2cccnc21  EC50 (calcium signal; agonist): > 15.8 µM
CCN(C(=O)C1CCN(S(=O)(=O)c2ccc3[nH]ncc3c2)CC1)[C@H](C)c1ccccc1  EC50 (calcium signal; agonist): > 30 µM
